Laboratory results published in ChEMBL document CHEMBL4616673 (J Med Chem, 2020).
Converted amounts (≈) assume the structure as drawn. The source made the active and inactive calls. No cut-off for these calls is given here.

How the values were obtained:
[1] = system: A549; assay: Antiproliferative activity against human A549 cells assessed as reduction in cell viability measured after 48 hrs by MTT assay; type: functional, cell-based; conditions: Homo sapiens, A549, 48 h
[2] = Acute toxicity in BALB/c mouse assessed as effect on blood AST level at 800 mg/kg, po measured on day 14; type: organism-based; conditions: in vivo
How it was run: (§1)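 BALB/c mice, female and male, 6-8 weeks old, given oral doses within 24 h, up to 400 mg/kg (free compound) or 800 mg/kg (nanocrystal formulation). Watched for body weight loss, diarrhea, anorexia, skin ulcer and toxic death. Serum biochemistry panel was run at the end of treatment.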

[3] = Acute toxicity in BALB/c mouse assessed as effect on blood ALT level at 400 mg/kg, po measured on day 14; type: organism-based; conditions: in vivo; how it was run: as §1
[4] = system: Raji; assay: Induction of mitochondrial membrane potential loss in human Raji cells measured after 48 hrs by TMRM staining based fluorescence assay; type: functional, cell-based
How it was run: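 Raji cells treated 48 h (CCCP as positive control), washed in PBS. Incubated with TMRM at 100 nM final for 15 min at 37 °C, fluorescence read at ex 510/em 580 nm. Mean ± SD.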

[5] = system: Raji; assay: Induction of apoptosis in human Raji cells assessed as late apoptotic cells at 0.063 uM measured after 48 hrs by Annexin V-FITC staining based flow cytometry (reference value: 0.7 %); type: functional
[6] = Acute toxicity in BALB/c mouse assessed as effect on blood CK level at 800 mg/kg, po measured on day 14; type: organism-based; conditions: in vivo; how it was run: as §1
[7] = Acute toxicity in BALB/c mouse assessed as effect on heart at 800 mg/kg, po measured on day 14 by H and E staining based light microscopic analysis; type: organism-based; conditions: in vivo
How it was run: (§2)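 Female and male BALB/c mice, 6-8 weeks old, dosed orally within 24 h at up to 400 mg/kg (free compound) or 800 mg/kg (nanocrystal). At the end of treatment, heart, liver, spleen, lung and kidney were sectioned, stained with H&E and imaged by light microscopy.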

[8] = Solubility of the compound in PBS; type: physicochemical
[9] = Acute toxicity in BALB/c mouse assessed as effect on blood LDLC level at 400 mg/kg, po measured on day 14; type: organism-based; conditions: in vivo; how it was run: as §1
[10] = Acute toxicity in BALB/c mouse assessed as effect on blood UA level at 800 mg/kg, po measured on day 14; type: organism-based; conditions: in vivo; how it was run: as §1
[11] = system: K562; assay: Antiproliferative activity against human K562 cells assessed as reduction in cell viability measured after 48 hrs by MTT assay; type: functional, cell-based; conditions: Homo sapiens, K562, 48 h
[12] = Acute toxicity in BALB/c mouse assessed as effect on liver at 800 mg/kg, po measured on day 14 by H and E staining based light microscopic analysis; type: organism-based; conditions: in vivo; how it was run: as §2
[13] = Acute toxicity in BALB/c mouse assessed as effect on blood CHO1 level at 800 mg/kg, po measured on day 14; type: organism-based; conditions: in vivo; how it was run: as §1
[14] = Acute toxicity in BALB/c mouse assessed as effect on blood CREA level at 800 mg/kg, po measured on day 14; type: organism-based; conditions: in vivo; how it was run: as §1
[15] = Acute toxicity in BALB/c mouse assessed as effect on blood TP level at 800 mg/kg, po measured on day 14; type: organism-based; conditions: in vivo; how it was run: as §1
[16] = system: Raji; assay: Induction of apoptosis in human Raji cells assessed as live cells at 0.125 uM measured after 48 hrs by Annexin V-FITC staining based flow cytometry (reference value: 98.09 %); type: functional
[17] = system: Raji; assay: Induction of apoptosis in human Raji cells assessed as necrotic cells at 0.031 uM measured after 48 hrs by Annexin V-FITC staining based flow cytometry (reference value: 0.21 %); type: functional
[18] = system: Raji; assay: Cell cycle arrest in human Raji cells assessed as accumulation at S phase at 0.031 uM measured after 24 hrs by propidium iodide/RNase staining based flow cytometry (reference value: 52%); type: functional
[19] = Acute toxicity in BALB/c mouse assessed as effect on blood CK level at 400 mg/kg, po measured on day 14; type: organism-based; conditions: in vivo; how it was run: as §1
[20] = Half life in mouse liver microsomes at 1 uM in presence of NADPH by LC-MS analysis; type: ADME, Microsome
How it was run: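 Compound at 1 μM with 0.5 mg/mL human, rat or mouse liver microsomes and 1 mM NADPH. Stopped with acetonitrile at 0, 5, 15, 30, 45, 60 and 90 min, centrifuged. Supernatant analysed by LC-MS/MS.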

[21] = Acute toxicity in BALB/c mouse assessed as effect on blood BILT level at 800 mg/kg, po measured on day 14; type: organism-based; conditions: in vivo; how it was run: as §1
[22] = system: Raji; assay: Induction of apoptosis in human Raji cells assessed as late apoptotic cells at 0.125 uM measured after 48 hrs by Annexin V-FITC staining based flow cytometry (reference value: 0.7 %); type: functional
[23] = Half life in Sprague-Dawley rat at 25 mg/kg, po administered via gavage by LC-MS analysis; type: ADME, organism-based; conditions: in vivo
How it was run: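 Male Sprague-Dawley rats, fasted overnight, with jugular vein catheters for serial blood sampling. Single dose given by oral gavage (25 mg/kg) or tail-vein injection (5 mg/kg). Blood drawn at set times and centrifuged at once for plasma. Plasma drug levels measured by LC-MS. Parameters reported as means, n = 6.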

[24] = system: Raji; assay: Antiproliferative activity against human Raji cells assessed as inhibition of cell proliferation at 0.02 to 0.156 uM measured after 48 hrs in presence of uridine by MTT assay; type: functional, cell-based
How it was run: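 Raji cells treated with or without 500 μM uridine, viability by MTT. Cells seeded at 2-10 × 10^3 per well, treated 24 h later for 48 h. MTT (5 mg/mL) for 2-4 h, product dissolved overnight in 20% acidified SDS, absorbance at 570 nm. Mean ± SD.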

[25] = Acute toxicity in BALB/c mouse assessed as effect on blood LDLC level at 800 mg/kg, po measured on day 14; type: organism-based; conditions: in vivo; how it was run: as §1
[26] = Acute toxicity in BALB/c mouse assessed as effect on blood TP level at 400 mg/kg, po measured on day 14; type: organism-based; conditions: in vivo; how it was run: as §1
[27] = Acute toxicity in BALB/c mouse assessed as effect on blood ALP level at 800 mg/kg, po measured on day 14; type: organism-based; conditions: in vivo; how it was run: as §1
[28] = Acute toxicity in BALB/c mouse assessed as effect on blood UA level at 400 mg/kg, po measured on day 14; type: organism-based; conditions: in vivo; how it was run: as §1
[29] = target: Dihydroorotate dehydrogenase (quinone), mitochondrial (Homo sapiens, UniProt Q02127); assay: Inhibition of human DHODH using dihydroorotate as substrate and CoQ10 as co-substrate preincubated for 30 mins followed by substrate addition by DCIP coupled microplate reader assay
[30] = Toxicity in NOD-SCID nude mouse xenografted with human Raji cells assessed as effect on body weight at 40 to 80 mg/kg/day, po administered 6 days a week for 3 weeks and measured every 3 days during compound dosing; type: organism-based; conditions: in vivo
How it was run: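 Mice, 6-7 weeks old, injected s.c. with 1×10^7 Raji cells in serum-free medium plus basement membrane matrix. At 100–200 mm3 tumours, randomised (n=6). Oral dosing 6 days/week for 3 weeks: 30 mg/kg/d free compound suspended in 5% NMP/95% PEG400, or 40 or 80 mg/kg/d nanocrystal. Body weight and tumour volume measured every 3 days.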

Dihydroorotate dehydrogenase (quinone), mitochondrial, sequence (Q02127 whole entry): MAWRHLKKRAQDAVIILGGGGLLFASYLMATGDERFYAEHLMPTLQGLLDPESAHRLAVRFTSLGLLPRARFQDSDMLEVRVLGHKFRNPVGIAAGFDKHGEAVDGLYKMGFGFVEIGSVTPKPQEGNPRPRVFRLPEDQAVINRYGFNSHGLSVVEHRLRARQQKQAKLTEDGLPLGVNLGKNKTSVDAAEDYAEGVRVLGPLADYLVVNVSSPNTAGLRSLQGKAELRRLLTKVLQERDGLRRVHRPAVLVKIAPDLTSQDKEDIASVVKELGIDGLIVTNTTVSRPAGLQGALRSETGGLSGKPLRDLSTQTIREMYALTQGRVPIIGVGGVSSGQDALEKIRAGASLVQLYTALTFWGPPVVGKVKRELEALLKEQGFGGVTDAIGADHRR

O=C1c2ccccc2C(=O)c2c1nnn2-c1cc(F)c(-c2ccccc2F)c(F)c1
IC50 [1]: 1650 nM
Activity [2]: Non-Toxic
Activity [3]: Non-Toxic
Activity [4]: Dose-dependent effect
Activity [5]: 4.26%
Activity [6]: Non-Toxic
Activity [7]: Non-Toxic
solubility [8]: 33.8 µg/mL (≈ 83.4 µM)
Activity [9]: Non-Toxic
Activity [10]: Non-Toxic
IC50 [11]: 110 nM
Activity [12]: Non-Toxic
Activity [13]: Non-Toxic
Activity [14]: Non-Toxic
Activity [15]: Non-Toxic
Activity [16]: 89.46%
Activity [17]: 0.37%
Activity [18]: 76.62%
Activity [19]: Non-Toxic
half-life at 1 µM ([20]; liver microsomes): 0.617 h
t1/2 ([20]; microsomes, 1 µM): 0.833 h
Activity [21]: Non-Toxic
Activity [22]: 6.04%
half-life ([23]; Sprague-Dawley): 8.83 h
t1/2 [23]: 12.47 h
inhibition [24]: inactive
Activity [25]: Non-Toxic
Activity [26]: Non-Toxic
Activity [27]: Non-Toxic
Activity [28]: Non-Toxic
IC50 [29]: 4.5 nM
Activity [30]: Non-Toxic
